The target of experiment [1] is Human immunodeficiency virus type 1 reverse transcriptase (Human immunodeficiency virus 1, UniProt Q72547, M184V). Kind of experiment: Inhibitory activity against HIV-1 reverse transcriptase (RT M184V). An outline of the steps: (§1)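 Recombinant HIV-1 RT M184V or M184I was expressed in E. coli JM109 (1 mM IPTG, 5 h), purified over Q and SP columns to >90%. The template-primer was MS2 RNA/22A DNA in 50 mM Tris-HCl pH 7.8, 6 mM MgCl2, 150 mM KCl, 0.01% Triton X-100, with [3H]dATP as the sole nucleotide (distributive mode). Reactions were enzyme-started at 37 °C and sampled 4–5 times onto DE81 filters. Ki came from the abscissa intercept of the Lineweaver–Burk replot.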

Experiment [2] addresses Human immunodeficiency virus type 1 reverse transcriptase (Human immunodeficiency virus 1, UniProt Q72547, M184I). Kind of experiment: Inhibitory activity against HIV-1 reverse transcriptase (RT M184I). The method in brief: as §1
For experiment [3], the target named is Human immunodeficiency virus type 1 reverse transcriptase (Human immunodeficiency virus 1, UniProt Q72547). Kind of experiment: Inhibitory activity against HIV-1 Reverse transcriptase wild-type (RT wt). The method in brief:
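Recombinant HIV-1 RT (wild-type, M184V or M184I) was expressed in E. coli JM109 with 1 mM IPTG for 5 h, then purified on Q and SP columns to >90% purity. Assay used MS2 RNA/22A DNA primer in 50 mM Tris-HCl pH 7.8, 6 mM MgCl2, 150 mM KCl and 0.01% Triton X-100. Synthesis was distributive, with [3H]dATP as the only nucleotide, at 37 °C. Timed aliquots were spotted on DE81 and counted by scintillation. Ki came from the abscissa intercept of the Lineweaver–Burk replot. Ratio was Ki over dATP Km.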

Take `Nc1ncnc2c1ncn2[C@H]1CC[C@@H](COP(=O)(O)OP(=O)(O)OP(=O)(O)O)O1` [DDA-TRIPHOSPHATE]: the Ki (usually a measure of affinity in units of concentration, obtained from inhibition or displacement) in experiment [1] is 500 nM; in experiment [2], 1200 nM; in experiment [3] it was 510 nM.
For the compound `Nc1ncnc2c1ncn2/C=C1\CC1COP(=O)(O)OP(=O)(O)OP(=O)(O)O` (stereo not given), in experiment [3], the Ki came to 10000 nM.
In experiment [3], `Nc1ncnc2c1ncn2/C=C1/CC1COP(=O)(O)OP(=O)(O)OP(=O)(O)O` (stereo not given) gave a Ki of 320 nM. This Ki lies about 31-fold lower than the previous one.

For the origin of these results see ChEMBL document CHEMBL1145749, “Inhibition of human immunodeficiency virus reverse transcriptase by synadenol triphosphate and its E-isomer” (J Med Chem, 2003).
